Results from BindingDB's records for doi:10.1021/ml5002486 (National Institute of Diabetes and Digestive and Kidney …, 2014).

Experiments:
Adenosine receptor A2a [1] = target: T1, Adenosine receptor A2a (Homo sapiens, UniProt P29274); experiment: Displacement of [3H]4-[2-[7-amino-2-(2-furyl)-1,2,4-triazolo[1,5-a][1,3,5]triazin-5-yl-amino]ethylphenol from wild type human adenosine A2a receptor expressed in HEK293 cells assessed as radioligand Kd compound preincubated for 30 mins
Target sequence in this assay (P29274 whole entry): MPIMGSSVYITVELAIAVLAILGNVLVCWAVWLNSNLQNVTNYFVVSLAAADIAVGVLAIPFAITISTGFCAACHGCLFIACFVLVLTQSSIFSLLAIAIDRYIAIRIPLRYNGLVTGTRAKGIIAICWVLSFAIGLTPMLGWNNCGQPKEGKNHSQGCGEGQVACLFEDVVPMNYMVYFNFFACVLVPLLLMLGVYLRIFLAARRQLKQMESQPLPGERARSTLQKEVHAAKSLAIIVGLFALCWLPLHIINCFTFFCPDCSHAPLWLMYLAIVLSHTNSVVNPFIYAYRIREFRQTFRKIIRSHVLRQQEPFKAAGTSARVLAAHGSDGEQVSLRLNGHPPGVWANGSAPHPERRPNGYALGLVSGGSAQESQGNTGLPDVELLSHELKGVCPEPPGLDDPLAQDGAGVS

Adenosine receptor A2a [2] = target: T1, Adenosine receptor A2a; experiment: Displacement of [3H]4-[2-[7-amino-2-(2-furyl)-1,2,4-triazolo[1,5-a][1,3,5]triazin-5-yl-amino]ethylphenol from wild type human adenosine A2a receptor expressed in COS-7 cells assessed as radioligand Kd compound preincubated for 30 mins
Outline: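 WT, K150A or K153A human A2A receptor was transiently transfected into COS-7 cells. Membranes were preincubated with or without compound, then washed. Saturation binding used antagonist radioligand [3H]7, with nonspecific binding defined by 10 μM NECA. Kd (nM) and Bmax (pmol/mg protein) were derived from the saturation curves.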
Target sequence in this assay (P29274 whole entry): as above

Adenosine receptor A2a [3] = target: T1, Adenosine receptor A2a; experiment: Displacement of [3H]4-[2-[7-amino-2-(2-furyl)-1,2,4-triazolo[1,5-a][1,3,5]triazin-5-yl-amino]ethylphenol from human adenosine A2a receptor K150A mutant expressed in COS-7 cells assessed as radioligand Kd compound preincubated for 30 mins
Target sequence in this assay (P29274 whole entry, looked up): as the sequence (P29274 whole entry) above

Row | Kd (Adenosine receptor A2a [1]) | Kd (Adenosine receptor A2a [2]) | Kd (Adenosine receptor A2a [3]) | Compound
1 | 5 nM | 2.2 nM | 3.17 nM | CCNC(=O)[C@H]1O[C@@H](n2cnc3c(N)nc(NCCc4ccc(CCC(=O)Nc5ccc(OC(C)=O)c([N+](=O)[O-])c5)cc4)nc32)[C@H](O)[C@@H]1O
2 | 3.2 nM |  |  | CCNC(=O)[C@H]1O[C@@H](n2cnc3c(N)nc(NCCc4ccc(CCC(=O)Nc5ccc(OC(=O)CCCCN=[N+]=[N-])c([N+](=O)[O-])c5)cc4)nc32)[C@H](O)[C@@H]1O
